# Assay results taken from PMC4885662 (The Laryngoscope, 2014).
# Like-named read-outs stand apart in the source and are kept apart here.
# Assays:
# guinea pigs [1] = format: in vivo, guinea pig; conditions: for Click threshold shift, difference as compared to the control group: single shot, vs water for injection ear
# [2] = Body weight after systemic application; format: in vivo, guinea pig
# guinea pigs [3] = format: in vivo, guinea pig; conditions: for Hearing threshold at 4 kHz / Hearing threshold at 8 kHz / Hearing threshold at 16 kHz / Hearing threshold at 32 kHz / Mean hearing threshold at 1 kHz / Mean hearing threshold at 2 kHz: day 28
# [4] = cited from earlier work
# inner hair cells = test: Inner hair cell counts in organ of Corti whole-mounts; format: in vivo, guinea pig; conditions: 1.5 mg/kg systemic; after day 28
# Procedure, shortened: (§1)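 Guinea pigs were dosed intratympanically (bulla filled; water for injection in the opposite ear) or intraperitoneally daily for 3 days. After the day-28 audiometry they were perfused with 4% buffered PFA. Cochleae were decapsulated and stained 30 min at room temperature with phalloidin-TRITC (0.3 µg/ml) and Hoechst 33342 (0.05 mg/ml), then imaged by confocal microscopy. Hair cells were counted in 3 random 200 μm segments per turn, as viable/(viable+missing) percentage.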
# peritoneum = test: Histologic analysis of the peritoneum after i.p. application; format: in vivo, guinea pig; conditions: selected animals
# outer hair cells = test: Outer hair cell counts in organ of Corti whole-mounts; format: in vivo, guinea pig; conditions: for Outer hair cell counts, 2nd turn / Outer hair cell counts, 3rd turn / Outer hair cell counts, apex / Outer hair cell counts, basal turn: after day 28
# Procedure, shortened: as §1
structure (smiles),measurement,setting,value
"CNCC(Cl)c1ccc(OC(C)=O)cc1.Cl (centres unmarked) [CpdA, 2-(4-acetoxyphenyl)-2-chloro-N-methyl-ethylammonium chloride]","Click threshold shift, difference as compared to the control group",guinea pigs [1]; 1 mM IT,28 dB
same,"Difference in click threshold shift vs control, day 28",guinea pigs [1]; 1 mM IT,19 dB
same,Change in click hearing thresholds as compared to baseline,guinea pigs [1]; 1.5 mg/kg intraperitoneally on three consecutive days,did not result in clinically relevant or statistically significant changes
same,Change in click hearing thresholds as compared to baseline,guinea pigs [1]; 4.5 mg/kg intraperitoneally on three consecutive days,did not result in clinically relevant or statistically significant changes
same,"Click threshold shift, difference as compared to the control group",guinea pigs [1]; 10 mM IT,21 dB
same,"Difference in click threshold shift vs control, day 28",guinea pigs [1]; 10 mM IT,12 dB
same,Body weight,[2],weight loss was also observed
same,Hearing threshold at 4 kHz,guinea pigs [3]; 1 mM IT,57.5 dB SPL
same,Hearing threshold at 8 kHz,guinea pigs [3]; 1 mM IT,40.8 dB SPL
same,Hearing threshold at 16 kHz,guinea pigs [3]; 1 mM IT,32.5 dB SPL
same,Hearing threshold at 32 kHz,guinea pigs [3]; 1 mM IT,50 dB SPL
same,Mean hearing threshold at 1 kHz,guinea pigs [3]; 1 mM IT,56.7 dB SPL
same,Mean hearing threshold at 2 kHz,guinea pigs [3]; 1 mM IT,55 dB
same,Frequency-specific ABR threshold shift vs baseline,"guinea pigs [3]; 1.5 mg/kg intraperitoneally, day 21, p=0.048",5 dB
same,Hearing threshold at 4 kHz,guinea pigs [3]; 10 mM IT,49.2 dB SPL
same,Hearing threshold at 8 kHz,guinea pigs [3]; 10 mM IT,35 dB SPL
same,Hearing threshold at 16 kHz,guinea pigs [3]; 10 mM IT,35 dB SPL
same,Hearing threshold at 32 kHz,guinea pigs [3]; 10 mM IT,66.7 dB SPL
same,Mean hearing threshold at 1 kHz,guinea pigs [3]; 10 mM IT,44.2 dB SPL
same,Mean hearing threshold at 2 kHz,guinea pigs [3]; 10 mM IT,40 dB
same,Stability in buffered solutions,[4],instability
same,"Inner hair cell counts, 2nd turn",inner hair cells,99.6 ± 1.3%
same,"Inner hair cell counts, 3rd turn",inner hair cells,99.7 ± 1.2%
same,Histologic analysis of the peritoneum,peritoneum,did not show any inflammatory or necrotic alterations
same,"Outer hair cell counts, 2nd turn",outer hair cells; 1 mM IT,99.5 ± 1.3%
same,"Outer hair cell counts, 3rd turn",outer hair cells; 1 mM IT,99.0 ± 3.5%
same,"Outer hair cell counts, apex",outer hair cells; 1 mM IT,95.2 ± 7.5%
same,"Outer hair cell counts, basal turn",outer hair cells; 1 mM IT,99.5 ± 1.4%
same,"Outer hair cell counts, 2nd turn",outer hair cells; 1.5 mg/kg systemic,99.8 ± 1.3%
same,"Outer hair cell counts, 3rd turn",outer hair cells; 1.5 mg/kg systemic,97.7 ± 6.4%
same,"Outer hair cell counts, apex",outer hair cells; 1.5 mg/kg systemic,93.8 ± 9.3%
same,"Outer hair cell counts, basal turn",outer hair cells; 1.5 mg/kg systemic,99.6 ± 1.2%
same,"Outer hair cell counts, 2nd turn",outer hair cells; 4.5 mg/kg systemic,99.7 ± 1.3%
same,"Outer hair cell counts, 3rd turn",outer hair cells; 4.5 mg/kg systemic,98.5 ± 3.5%
same,"Outer hair cell counts, apex",outer hair cells; 4.5 mg/kg systemic,98.5 ± 3.0%
same,"Outer hair cell counts, basal turn",outer hair cells; 4.5 mg/kg systemic,99.9 ± 0.6%
same,"Outer hair cell counts, 2nd turn",outer hair cells; 10 mM IT,98.4 ± 2.4%
same,"Outer hair cell counts, 3rd turn",outer hair cells; 10 mM IT,98.8 ± 3.3%
same,"Outer hair cell counts, apex",outer hair cells; 10 mM IT,97.7 ± 4.2%
same,"Outer hair cell counts, basal turn",outer hair cells; 10 mM IT,99.6 ± 1.3%
same,Loss of outer or inner hair cells,outer hair cells; any of the treatment groups (IT and systemic),did not result in a statistically significant loss
